Drawing on ChEMBL document CHEMBL2177027, “Exploring the directionality of 5-substitutions in a new series of 5-alkylaminopyrazolo[4,3-e]1,2,4-triazolo[1,5-c]pyrimidine as a strategy to design novel human a(3) adenosine receptor antagonists” (J Med Chem, 2012), this text covers Ratio Ki and Ki for 24 compounds.

The structures appear in SMILES notation.

Assay [1] can be described thus: Selectivity ratio of Ki for human adenosine A1 receptor expressed in CHO cell membrane to Ki for human adenosine A2A receptor expressed in CHO cell membrane. The assay is classed as cell-based.
Assay [2] addresses Adenosine receptors; A1 & A3 (Homo sapiens) (UniProt P30542+P0DMS8). The assay can be described thus: Selectivity ratio of Ki for human adenosine A1 receptor expressed in CHO cell membrane to Ki for human adenosine A3 receptor expressed in CHO cell membrane. Format: cell-based.
The target of another assay is T1, Adenosine receptor A1 (Homo sapiens, UniProt P30542).
T1 sequence (P30542 whole entry): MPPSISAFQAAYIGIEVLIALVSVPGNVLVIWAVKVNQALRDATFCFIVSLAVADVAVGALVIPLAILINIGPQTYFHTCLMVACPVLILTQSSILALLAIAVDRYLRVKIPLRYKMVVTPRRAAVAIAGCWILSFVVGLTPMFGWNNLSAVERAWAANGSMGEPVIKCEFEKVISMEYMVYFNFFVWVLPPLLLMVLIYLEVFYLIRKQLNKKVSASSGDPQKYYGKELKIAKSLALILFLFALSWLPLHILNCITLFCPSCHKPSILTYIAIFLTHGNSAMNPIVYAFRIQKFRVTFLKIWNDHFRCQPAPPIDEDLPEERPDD
The assay can be described thus: Displacement of [3H]CCPA from human adenosine A1 receptor expressed in CHO cell membrane. The assay is classed as cell membranes. The method, boiled down:
(§1)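 CHO cells stably transfected with the human receptor subtype. Membranes were prepared by a 1000g spin to clear fragments and nuclei, then pelleted from the supernatant at 100 000g. Pellet was resuspended in the respective binding buffer, frozen in liquid nitrogen and stored until radioligand competition binding.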
Background: Displacement assays read how much labelled ligand stays bound in the presence of the test substance.

Another assay addresses T2, Adenosine receptor A2b (Homo sapiens, UniProt P29275).
T2 sequence (P29275 whole entry): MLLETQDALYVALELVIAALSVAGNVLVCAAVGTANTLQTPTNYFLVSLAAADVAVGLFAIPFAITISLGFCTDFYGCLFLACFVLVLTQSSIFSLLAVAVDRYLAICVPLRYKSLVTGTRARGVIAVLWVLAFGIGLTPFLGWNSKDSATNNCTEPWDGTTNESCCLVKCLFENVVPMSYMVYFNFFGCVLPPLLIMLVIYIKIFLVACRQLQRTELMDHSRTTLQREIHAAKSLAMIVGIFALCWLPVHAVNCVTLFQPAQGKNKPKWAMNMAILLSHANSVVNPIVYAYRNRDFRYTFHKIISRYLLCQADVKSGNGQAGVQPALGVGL
The assay can be described thus: Antagonist activity at human adenosine A2B receptor expressed in CHO cells assessed as NECA-induced adenylate cyclase activity. Format: functional, cell-based. In outline: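 Membranes from stably transfected CHO cells made with a single high-speed spin of the homogenate. Incubated 20 min with about 150 000 cpm [α-³²P]ATP in mixture lacking EDTA and NaCl. IC50 taken from concentration-dependent inhibition of NECA-stimulated adenylyl cyclase using Hill equation.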

Assay [3] in a line: Selectivity ratio of Ki for human adenosine A2A receptor expressed in CHO cell membrane to Ki for human adenosine A3 receptor expressed in CHO cell membrane. Format: cell-based.
In a further assay the target is T3, Adenosine receptor A3 (Homo sapiens, UniProt P0DMS8).
T3 sequence (P0DMS8 whole entry): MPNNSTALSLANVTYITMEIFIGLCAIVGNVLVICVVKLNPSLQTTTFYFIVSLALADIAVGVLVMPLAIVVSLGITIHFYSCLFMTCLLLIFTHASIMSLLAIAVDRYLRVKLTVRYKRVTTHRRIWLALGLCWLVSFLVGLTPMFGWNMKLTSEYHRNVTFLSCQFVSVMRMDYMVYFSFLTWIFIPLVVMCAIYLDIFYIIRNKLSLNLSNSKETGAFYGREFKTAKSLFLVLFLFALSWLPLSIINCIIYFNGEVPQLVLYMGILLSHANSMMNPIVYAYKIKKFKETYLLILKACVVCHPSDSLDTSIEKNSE
As to the kind of experiment: Displacement of [3H]NECA from human adenosine A3 receptor expressed in CHO cell membrane. Format: cell membranes. In outline: as §1

The target of a further assay is Adenosine receptor A2a (Homo sapiens, UniProt P29274). The assay can be described thus: Displacement of [3H]NECA from human adenosine A2A receptor expressed in CHO cell membrane. Format: cell membranes. In outline: as §1
Adenosine receptor A2a, sequence (P29274 whole entry): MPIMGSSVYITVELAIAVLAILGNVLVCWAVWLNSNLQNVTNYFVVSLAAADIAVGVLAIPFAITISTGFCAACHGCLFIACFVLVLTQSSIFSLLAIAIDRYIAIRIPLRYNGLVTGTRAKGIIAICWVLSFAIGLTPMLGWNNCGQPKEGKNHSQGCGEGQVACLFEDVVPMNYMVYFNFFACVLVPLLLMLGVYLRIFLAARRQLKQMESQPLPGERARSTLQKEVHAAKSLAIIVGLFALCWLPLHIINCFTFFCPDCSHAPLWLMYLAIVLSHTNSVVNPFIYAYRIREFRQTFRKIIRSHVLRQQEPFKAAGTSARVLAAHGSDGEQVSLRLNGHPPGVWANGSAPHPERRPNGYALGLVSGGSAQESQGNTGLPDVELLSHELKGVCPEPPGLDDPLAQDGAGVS

As to `Cn1cc2c(nc(NCC3CCCCC3)n3nc(-c4ccco4)nc23)n1`, the Ratio Ki in assay [1] amounted to 0.98; in assay [2], 17; in assay [3] it was 17.2. For the same compound, the Ki – broadly, a measure of affinity in units of concentration, obtained from inhibition or displacement – on Adenosine receptor A1 is 802 nM; at Adenosine receptor A2b it was 9.65 µM; on Adenosine receptor A3 it was 47.3 nM; at Adenosine receptor A2a, 814 nM.
Consider `Cn1cc2c(nc(NCc3ccc(-c4ccccc4)cc3)n3nc(-c4ccco4)nc23)n1`, for which the values for the Ratio Ki in assay [1], in assay [2] and in assay [3] were 29.5, 93.6 and 3.17, respectively. Moreover, the Ki at Adenosine receptor A1 is 17500 nM; on Adenosine receptor A2b it was above 10 µM; at Adenosine receptor A3, 187 nM; at Adenosine receptor A2a, 593 nM.
`Cn1cc2c(nc(NCCCCCCO)n3nc(-c4ccco4)nc23)n1`: the Ratio Ki in assay [1] was 4.43; in assay [2], 3.1; in assay [3], 0.7. Moreover, the Ki is 483 nM at Adenosine receptor A1, above 10 µM on Adenosine receptor A2b, 156 nM at Adenosine receptor A3 and 109 nM on Adenosine receptor A2a.
On to `Cn1cc2c(nc(NC3CCC3)n3nc(-c4ccco4)nc23)n1`, for which the Ratio Ki in assay [1] turned out to be 2.01; in assay [2], 9.6; in assay [3] it was 4.77. Moreover, the inhibition constant (Ki) at Adenosine receptor A1 was 169 nM; on Adenosine receptor A2b, 1.11 µM; on Adenosine receptor A3, 17.6 nM; at Adenosine receptor A2a it was 83.9 nM.
As for `COCCNc1nc2nn(C)cc2c2nc(-c3ccco3)nn12`, the Ratio Ki in assay [1] came to 5.9; in assay [2], 9.76; in assay [3], 1.65. Further, the Ki at Adenosine receptor A1 was 2400 nM; on Adenosine receptor A2b, above 10 µM; at Adenosine receptor A3 it was 246 nM; on Adenosine receptor A2a it was 407 nM.
For `CCCCN(C)c1nc2nn(C)cc2c2nc(-c3ccco3)nn12`, the Ratio Ki came out at 0.77 in assay [1], 28.9 in assay [2] and 37.6 in assay [3]. Besides, the Ki at Adenosine receptor A1 is 1060 nM; on Adenosine receptor A2b, above 10 µM; at Adenosine receptor A3, 36.7 nM; on Adenosine receptor A2a it was 1380 nM.
For the compound `CC(C)Nc1nc2nn(C)cc2c2nc(-c3ccco3)nn12`, the Ratio Ki in assay [1] was found to be 0.86; in assay [2] it was 9.76; in assay [3], 11.4. The inhibitory constant (Ki) at Adenosine receptor A1 stood at 333 nM; on Adenosine receptor A2b it was 9.72 µM; at Adenosine receptor A3 it was 34.1 nM; on Adenosine receptor A2a it was 389 nM.
Take `CN(Cc1ccccc1)c1nc2nn(C)cc2c2nc(-c3ccco3)nn12`: the results for the Ratio Ki in assay [1], in assay [2] and in assay [3] were 0.52, 31.4 and 60, respectively. The Ki is 566 nM at Adenosine receptor A1, above 10 µM on Adenosine receptor A2b, 18 nM at Adenosine receptor A3 and 1080 nM on Adenosine receptor A2a.
For `Cn1cc2c(n1)[nH]c(=O)n1nc(-c3ccco3)nc21`, the Ratio Ki in assay [2] and in assay [3] was above 5.68 in each case. Also, the Ki on Adenosine receptor A1 is above 30000 nM; on Adenosine receptor A2b, above 10 µM; at Adenosine receptor A3, 5280 nM; at Adenosine receptor A2a it was above 30000 nM.
In the case of `Cn1cc2c(nc(NCCCCCO)n3nc(-c4ccco4)nc23)n1`, the Ratio Ki in assay [1] was found to be 4.23; in assay [2], 3.86; in assay [3], 0.91. The Ki on Adenosine receptor A1 is 525 nM; at Adenosine receptor A2b it was above 10 µM; on Adenosine receptor A3, 136 nM; on Adenosine receptor A2a, 124 nM.
Consider `CCCCCCC(C)Nc1nc2nn(C)cc2c2nc(-c3ccco3)nn12` (stereo not given), for which the Ratio Ki was determined as 0.38 in assay [1], 11.1 in assay [2] and 29.4 in assay [3]. The Ki is 265 nM on Adenosine receptor A1, above 10 µM on Adenosine receptor A2b, 23.8 nM on Adenosine receptor A3 and 701 nM on Adenosine receptor A2a.
`Cn1cc2c(nc(NC3CC3)n3nc(-c4ccco4)nc23)n1`: the Ratio Ki came out at 1.84 in assay [1], 3 in assay [2] and 1.63 in assay [3]. Also, the Ki at Adenosine receptor A1 came to 208 nM; on Adenosine receptor A2b, 1.75 µM; at Adenosine receptor A3, 69.3 nM; at Adenosine receptor A2a, 113 nM.
Take `Cn1cc2c(nc(NCCOc3ccccc3)n3nc(-c4ccco4)nc23)n1`: the Ratio Ki is 5.34 in assay [1], 16.7 in assay [2] and 3.13 in assay [3]. Moreover, the Ki on Adenosine receptor A1 is 646 nM; at Adenosine receptor A2b, 7.5 µM; on Adenosine receptor A3 it was 38.6 nM; at Adenosine receptor A2a, 121 nM.
With `C[C@@H](Nc1nc2nn(C)cc2c2nc(-c3ccco3)nn12)c1ccccc1`, the values for the Ratio Ki in assay [1], in assay [2] and in assay [3] were 24.7, 255 and 10.3, respectively. Besides, the Ki on Adenosine receptor A1 was 945 nM; on Adenosine receptor A2b it was 12.2 µM; at Adenosine receptor A3 it was 3.71 nM; at Adenosine receptor A2a, 38.2 nM.
`Cn1cc2c(nc(NCCCCO)n3nc(-c4ccco4)nc23)n1`: the values for the Ratio Ki in assay [1], in assay [2] and in assay [3] were 4.14, 4.13 and 1, respectively. The Ki on Adenosine receptor A1 is 1040 nM; at Adenosine receptor A2b, above 10 µM; at Adenosine receptor A3, 252 nM; on Adenosine receptor A2a, 251 nM.
As to `Cn1cc2c(nc(NC3CCCCC3)n3nc(-c4ccco4)nc23)n1`, the Ratio Ki came to 0.71 in assay [1], 19.4 in assay [2] and 27.2 in assay [3]. The Ki was 166 nM at Adenosine receptor A1, 6.32 µM at Adenosine receptor A2b, 8.57 nM at Adenosine receptor A3 and 233 nM at Adenosine receptor A2a.
Turning to `Cn1cc2c(nc(NC3CCCCCC3)n3nc(-c4ccco4)nc23)n1`, the Ratio Ki in assay [1] was determined as 0.66; in assay [2], 14.5; in assay [3], 21.8. Besides, the Ki on Adenosine receptor A1 was determined as 223 nM; at Adenosine receptor A2b, 6.59 µM; on Adenosine receptor A3, 15.4 nM; at Adenosine receptor A2a it was 336 nM.
For the compound `CCCCCN(CCCCC)c1nc2nn(C)cc2c2nc(-c3ccco3)nn12`, the Ratio Ki in assay [1] turned out to be 0.44; in assay [2], 4.04; in assay [3], 9.09. For the same compound, the Ki is 3330 nM on Adenosine receptor A1, above 10 µM at Adenosine receptor A2b, 824 nM at Adenosine receptor A3 and 7490 nM at Adenosine receptor A2a.
On to `Cn1cc2c(nc(NC34CC5CC(CC(C5)C3)C4)n3nc(-c4ccco4)nc23)n1`, for which the Ratio Ki in assay [2] was 87.6; in assay [3], above 794. The Ki was 3310 nM on Adenosine receptor A1, above 10 µM at Adenosine receptor A2b, 37.8 nM at Adenosine receptor A3 and above 30000 nM at Adenosine receptor A2a.
For `CC[C@H](C)Nc1nc2nn(C)cc2c2nc(-c3ccco3)nn12`, the figures for the Ratio Ki in assay [1], in assay [2] and in assay [3] were 0.53, 11.7 and 22.2, respectively. The Ki is 129 nM on Adenosine receptor A1, 2.6 µM on Adenosine receptor A2b, 11 nM on Adenosine receptor A3 and 244 nM at Adenosine receptor A2a.
As to `Cn1cc2c(nc(NCCO)n3nc(-c4ccco4)nc23)n1`, the Ratio Ki in assay [1] stood at 4.13; in assay [2], 2.1; in assay [3], 0.51. Besides, the Ki on Adenosine receptor A1 was 649 nM; at Adenosine receptor A2b, 7.47 µM; on Adenosine receptor A3 it was 309 nM; on Adenosine receptor A2a, 157 nM.
With `Cn1cc2c(nc(N3CCCCC3)n3nc(-c4ccco4)nc23)n1`, the results for the Ratio Ki in assay [1], in assay [2] and in assay [3] were 6.11, 56.4 and 9.24, respectively. The Ki on Adenosine receptor A1 is 2150 nM; on Adenosine receptor A2b, above 10 µM; at Adenosine receptor A3, 38.1 nM; on Adenosine receptor A2a, 352 nM.
Consider `CONc1nc2nn(C)cc2c2nc(-c3ccco3)nn12`, for which the Ratio Ki in assay [1] is 14.9; in assay [2] it was 6.81; in assay [3] it was 0.46. Besides, the Ki at Adenosine receptor A1 stood at 2750 nM; at Adenosine receptor A2b, 8.5 µM; at Adenosine receptor A3, 404 nM; at Adenosine receptor A2a, 185 nM.
As for `COc1nc2nn(C)cc2c2nc(-c3ccco3)nn12`, the Ratio Ki in assay [2] and in assay [3] was above 36.5 in each case. In addition, the Ki at Adenosine receptor A1 is above 30000 nM; at Adenosine receptor A2b, above 10 µM; at Adenosine receptor A3 it was 822 nM; at Adenosine receptor A2a, above 30000 nM.
